From ChEMBL document CHEMBL4689842, “EUbOPEN Chemogenomics Library wave 1” (2021)

Experiments:
Assay type in all cases: toxicity, cell-based
U2OS [1] = assay: Multiplex assay against U2OS; conditions: human
Outline: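 Live cells were stained at seeding with Hoechst33342, BioTracker Green Microtubule Cytoskeleton Dye, MitoTracker Red and Annexin V Alexa Fluor 680. Following compound addition, they were imaged on a CQ1 microscope at 37°C and 5% CO2 and gated by CellPathfinder machine learning into Hoechst high-intensity objects or normal cells, with normal cells split into healthy, pyknosed or fragmented nuclei and pyknosed cells into mitotic or apoptotic. Tubulin, mitochondrial-mass and membrane-permeability phenotypes are per cents of healthy-nucleus cells.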

HEK-293T = assay: Incucyte cell viability with HEK293T; conditions: human, 10 µM, compound concentration 10 uM; further: filed as whole numbers so only -1 and 0 and 1 occur
Fibroblast = assay: Incucyte cell viability with human fibroblast; conditions: 10 µM, compound concentration 10 uM; further: filed as whole numbers so only -1 and 0 and 1 occur
U2OS [2] = assay: Incucyte cell viability with U2OS; conditions: human, 10 µM, compound concentration 10 uM; further: filed as whole numbers so only -1 and 0 and 1 occur
[3] = 24 h, 10 µM, compound concentration 10 uM, replicate 1
[4] = 24 h, 10 µM, compound concentration 10 uM, replicate 2
[5] = 48 h, 1 µM, compound concentration 1 uM, replicate 1
[6] = 48 h, 1 µM, compound concentration 1 uM, replicate 2
[7] = 48 h, 10 µM, compound concentration 10 uM, replicate 1
[8] = 48 h, 10 µM, compound concentration 10 uM, replicate 2
[9] = 6 h, replicate number 1, timepoint 6 hours
[10] = 12 h, replicate number 1, timepoint 12 hours
[11] = 18 h, replicate number 1, timepoint 18 hours
[12] = 24 h, replicate number 1, timepoint 24 hours

Cc1nc(Cc2cccc(C(F)(F)F)c2)sc1-c1ccc(C(N)=O)nc1 [TP-024n]
Population Pyknosed Nuclei (%) (U2OS [1]; [3]): 21% | Population Tubulin-Different-Phenotype (%) (U2OS [1]; [3]): 16% | Total Cell Count (U2OS [1]; [3]): 241 | Population Apoptotic (%) (U2OS [1]; [4]): 44% | Population Fragmented Nuclei (%) (U2OS [1]; [4]): 14% | Population Healthy Nuclei (%) (U2OS [1]; [4]): 58% | Population Hoechst High Intensity Objects (%) (U2OS [1]; [4]): 2% | Population Membrane Permeable-Phenotype (%) (U2OS [1]; [4]): 25% | Population Mitochondria Different-Phenotype (%) (U2OS [1]; [4]): 32% | Population Mitotic Cells (%) (U2OS [1]; [4]): 55% | Population Normal (%) (U2OS [1]; [4]): 97% | Population Pyknosed Nuclei (%) (U2OS [1]; [4]): 26% | Population Tubulin-Different-Phenotype (%) (U2OS [1]; [4]): 22% | Total Cell Count (U2OS [1]; [4]): 60 | Population Apoptotic (%) (U2OS [1]; [5]): 32% | Population Healthy Nuclei (%) (U2OS [1]; [5]): 88% | Population Hoechst High Intensity Objects (%) (U2OS [1]; [5]): 3% | Population Membrane Permeable-Phenotype (%) (U2OS [1]; [5]): 2% | Population Mitochondria Different-Phenotype (%) (U2OS [1]; [5]): 8% | Population Mitotic Cells (%) (U2OS [1]; [5]): 68% | Population Normal (%) (U2OS [1]; [5]): 96% | Population Pyknosed Nuclei (%) (U2OS [1]; [5]): 6% | Population Tubulin-Different-Phenotype (%) (U2OS [1]; [5]): 7% | Total Cell Count (U2OS [1]; [5]): 160 | Population Apoptotic (%) (U2OS [1]; [6]): 33% | Population Fragmented Nuclei (%) (U2OS [1]; [6]): 4% | Population Healthy Nuclei (%) (U2OS [1]; [6]): 92% | Population Hoechst High Intensity Objects (%) (U2OS [1]; [6]): 4% | Population Membrane Permeable-Phenotype (%) (U2OS [1]; [6]): 3% | Population Mitochondria Different-Phenotype (%) (U2OS [1]; [6]): 10% | Population Mitotic Cells (%) (U2OS [1]; [6]): 66% | Population Normal (%) (U2OS [1]; [6]): 95% | Population Pyknosed Nuclei (%) (U2OS [1]; [6]): 3% | Population Tubulin-Different-Phenotype (%) (U2OS [1]; [6]): 14% | Total Cell Count (U2OS [1]; [6]): 122 | Population Apoptotic (%) (U2OS [1]; [7]): 55% | Population Fragmented Nuclei (%) (U2OS [1]; [7]): 20% | Population Healthy Nuclei (%) (U2OS [1]; [7]): 56% | Population Hoechst High Intensity Objects (%) (U2OS [1]; [7]): 5% | Population Membrane Permeable-Phenotype (%) (U2OS [1]; [7]): 10% | Population Mitochondria Different-Phenotype (%) (U2OS [1]; [7]): 19% | Population Mitotic Cells (%) (U2OS [1]; [7]): 44% | Population Normal (%) (U2OS [1]; [7]): 94% | Population Pyknosed Nuclei (%) (U2OS [1]; [7]): 22% | Population Tubulin-Different-Phenotype (%) (U2OS [1]; [7]): 13% | Total Cell Count (U2OS [1]; [7]): 386 | Population Apoptotic (%) (U2OS [1]; [8]): 72% | Population Fragmented Nuclei (%) (U2OS [1]; [8]): 17% | Population Healthy Nuclei (%) (U2OS [1]; [8]): 69% | Population Hoechst High Intensity Objects (%) (U2OS [1]; [8]): 6% | Population Membrane Permeable-Phenotype (%) (U2OS [1]; [8]): 32% | Population Mitochondria Different-Phenotype (%) (U2OS [1]; [8]): 32% | Population Mitotic Cells (%) (U2OS [1]; [8]): 27% | Population Normal (%) (U2OS [1]; [8]): 93% | Population Pyknosed Nuclei (%) (U2OS [1]; [8]): 13% | Population Tubulin-Different-Phenotype (%) (U2OS [1]; [8]): 35% | Total Cell Count (U2OS [1]; [8]): 93 | Growth Rate (HEK-293T; 0 h, replicate number 2, timepoint 0 hours): 0 | Growth Rate (HEK-293T; [9]): 0 | Growth Rate (HEK-293T; [10]): 0 | Growth Rate (HEK-293T; [11]): 0 | Growth Rate (HEK-293T; [12]): 0 | Growth Rate (Fibroblast; [9]): 0 | Growth Rate (Fibroblast; [10]): 0 | Growth Rate (Fibroblast; [11]): 0 | Growth Rate (Fibroblast; [12]): 0 | Growth Rate (U2OS [2]; [9]): 0 | Growth Rate (U2OS [2]; [10]): 0 | Growth Rate (U2OS [2]; [11]): 0 | Growth Rate (U2OS [2]; [12]): 0
